Reference: ChEMBL document CHEMBL1149323, “Synthesis and evaluation of dihydropyrroloquinolines that selectively antagonize P-glycoprotein” (J Med Chem, 2004)

Assays:
[1] = Reversal index is the ratio of IC50 in the absence of modulator to that of presence of modulator when combined with cisplatin (uM) in MCF-7/VP cell line; assay type: functional
Procedure, shortened: (§1)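 Cells treated in triplicate for 48 h with graded cytotoxic drug, with or without modulator. Survival quantified by sulforhodamine B absorbance at 570 nm. IC50 of the cytotoxic drug derived with and without modulator; reversal index = IC50 without modulator / IC50 with modulator.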

[2] = Reversal index is the ratio of IC50 in the absence of modulator to that of presence of modulator when combined with vinblastine (nM) in P388/ADR cell line; assay type: functional; procedure, shortened: as §1
[3] = Reversal index is the ratio of IC50 in the absence of modulator to that of presence of modulator when combined with vincristine (nM) in T24 cell line; assay type: functional, T-24; procedure, shortened: as §1
[4] = Reversal index is the ratio of IC50 in the absence of modulator to that of presence of modulator when combined with taxol (nM) in MCF-7 cell line; assay type: functional, MCF7; procedure, shortened: as §1
[5] = Reversal index is the ratio of IC50 in the absence of modulator to that of presence of modulator when combined with doxorubicin (uM) in P388/ADR cell line
[6] = Reversal index is the ratio of IC50 in the absence of modulator to that of presence of modulator when combined with vincristine (nM) in MCF-7/VP cell line; assay type: functional; procedure, shortened: as §1
[7] = Reversal index is the ratio of IC50 in the absence of modulator to that of presence of modulator when combined with 5-fluorouracil (uM) in MCF-7/VP cell line; assay type: functional; procedure, shortened: as §1
[8] = Reversal index is the ratio of IC50 in the absence of modulator to that of presence of modulator when combined with cisplatin (uM) in MCF-7 cell line; assay type: functional, MCF7; procedure, shortened: as §1
[9] = Reversal index is the ratio of IC50 in the absence of modulator to that of presence of modulator when combined with taxol (nM) in T24 cell line; assay type: functional, T-24; procedure, shortened: as §1
[10] = Reversal index is the ratio of IC50 in the absence of modulator to that of presence of modulator when combined with taxol (nM) in NCI/ADR cell line; assay type: functional; procedure, shortened: as §1
[11] = Reversal index is the ratio of IC50 in the absence of modulator to that of presence of modulator when combined with 5-Fluorouracil (uM) in T24 cell line; assay type: functional, T-24; procedure, shortened: as §1
[12] = Reversal index is the ratio of IC50 in the absence of modulator to that of presence of modulator when combined with cisplatin (uM) in NCI/ADR cell line; assay type: functional; procedure, shortened: as §1
[13] = Reversal index is the ratio of IC50 in the absence of modulator to that of presence of modulator when combined with taxol (nM) in MCF-7/VP cell line; assay type: functional; procedure, shortened: as §1
[14] = Reversal index is the ratio of IC50 in the absence of modulator to that of presence of modulator when combined with cisplatin (uM) in T24 cell line; assay type: functional, T-24; procedure, shortened: as §1
[15] = Reversal index is the ratio of IC50 in the absence of modulator to that of presence of modulator when combined with 5-Fluorouracil (uM) in MCF-7 cell line; assay type: functional, MCF7; procedure, shortened: as §1
[16] = Reversal index is the ratio of IC50 in the absence of modulator to that of presence of modulator when combined with cisplatin (uM) in P388/ADR cell line; assay type: functional; procedure, shortened: as §1
[17] = Reversal index is the ratio of IC50 in the absence of modulator to that of presence of modulator when combined with vincristine (nM) in NCI/ADR cell line; assay type: functional; procedure, shortened: as §1
[18] = Reversal index is the ratio of IC50 in the absence of modulator to that of presence of modulator when combined with 5-fluorouracil (uM) in P388/ADR cell line; assay type: functional; procedure, shortened: as §1
[19] = Reversal index is the ratio of IC50 in the absence of modulator to that of presence of modulator when combined with vincristine (nM) in P388/ADR cell line; assay type: functional; procedure, shortened: as §1
[20] = Reversal index is the ratio of IC50 in the absence of modulator to that of presence of modulator when combined with vinblastine (nM) in NCI/ADR cell line; assay type: functional; procedure, shortened: as §1
[21] = Reversal index is the ratio of IC50 in the absence of modulator to that of presence of modulator when combined with vincristine (nM) in MCF-7 cell line; assay type: functional, MCF7; procedure, shortened: as §1
[22] = Reversal index is the ratio of IC50 in the absence of modulator to that of presence of modulator when combined with 5-fluorouracil (uM) in NCI/ADR cell line; assay type: functional; procedure, shortened: as §1
[23] = Reversal index is the ratio of IC50 in the absence of modulator to that of presence of modulator when combined with vinblastine (nM) in T24 cell line; assay type: functional, T-24; procedure, shortened: as §1
[24] = Reversal index is the ratio of IC50 in the absence of modulator to that of presence of modulator when combined with vinblastine (nM) in MCF-7/VP cell line; assay type: functional; procedure, shortened: as §1
[25] = Reversal index is the ratio of IC50 in the absence of modulator to that of presence of modulator when combined with vinblastine (nM) in MCF-7 cell line; assay type: functional, MCF7; procedure, shortened: as §1
Mus musculus [26] = assay: The second majority of the volume of distribution after intraperitoneal administration of 100 mg/kg in mice; assay type: ADME, organism-based; parameters: dose 100 mg/kg, route intraperitoneal; settings: in vivo, ip
Procedure, shortened: (§2)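 Female Swiss-Webster mice, 6–8 weeks old, given 100 mg/kg PGP-4008·HCl intraperitoneally. Blood taken by intracardiac puncture under anesthesia at 1–240 min, three animals per time point. Samples precipitated with ice-cold acetonitrile with 2-naphthol internal standard, then HPLC read at 254 nm against a standard curve. Two-compartment model fit.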

Mus musculus [27] = assay: AUMC after intraperitoneal administration of 100 mg/kg in mice; assay type: ADME, organism-based; parameters: dose 100 mg/kg, route intraperitoneal; settings: in vivo, ip; procedure, shortened: as §2
[28] = Compound was evaluated for broad range of antagonistic activity against multi drug resistance-related protein (MRP) value expressed as IC20; assay type: functional; parameters: unit not given here
Mus musculus [29] = assay: Volume of the first compartment after intraperitoneal administration of 100 mg/kg in mice; settings: in vivo, ip
[30] = Reversal index is the ratio of IC50 in the absence of modulator to that of presence of modulator when combined with taxol (nM) in P388/ADR cell line
[31] = target: ATP-dependent translocase ABCB1 (Homo sapiens, UniProt P08183); assay: Compound was evaluated for broad range of antagonistic activity against P-glycoprotein (Pgp) value expressed as IC20; assay type: functional
MCF-7 (Homo sapiens) = assay: Toxicity against MCF-7 cells
Mus musculus [32] = assay: In vivo tumor growth inhibition in mice when administered subcutaneously at a day 5; assay type: functional; settings: in the assay text read “intraperitoneally” for “subcutaneously”
Procedure, shortened: (§3)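 Balb/c female mice, 6–8 weeks old, with 10^6 JC murine mammary adenocarcinoma cells injected subcutaneously in the right hind quarter. Treatment began once tumors were palpable (day 1), five mice per group. Dosing on days 1, 5 and 9: 100 mg/kg i.p. PGP-4008·HCl with or without 5 mg/kg doxorubicin. Caliper volumes calculated as (L×W²)/2 through day 15; unpaired t-test with Welch correction.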

Mus musculus [33] = assay: In vivo tumor growth inhibition in mice when administered […] at a day 9; assay type: functional; procedure, shortened: as §3
Mus musculus [34] = assay: Volume of distribution after intraperitoneal administration of 100 mg/kg in mice; assay type: ADME, organism-based; parameters: dose 100 mg/kg, route intraperitoneal; settings: in vivo, ip; procedure, shortened: as §2
Mus musculus [35] = assay: In vivo tumor growth inhibition in mice when administered […] at a day 12; assay type: functional; procedure, shortened: as §3
[36] = Maximum concentration in plasma was determined after intraperitoneal administration of 100 mg/kg in mice; assay type: ADME, organism-based; parameters: dose 100 mg/kg, route intraperitoneal; settings: mouse, ip; procedure, shortened: as §2
Mus musculus [37] = assay: In vivo tumor growth inhibition in mice when […] at a day 1; assay type: functional; procedure, shortened: as §3
[38] = Plasma clearance rate after intraperitoneal administration of 100 mg/kg in mice; assay type: ADME, organism-based; parameters: dose 100 mg/kg, route intraperitoneal; settings: mouse, ip, read-out: Clp (converted); procedure, shortened: as §2
Mus musculus [39] = assay: In vivo tumor growth inhibition in mice when […] at a day 15; assay type: functional; procedure, shortened: as §3

ATP-dependent translocase ABCB1, sequence (P08183 whole entry): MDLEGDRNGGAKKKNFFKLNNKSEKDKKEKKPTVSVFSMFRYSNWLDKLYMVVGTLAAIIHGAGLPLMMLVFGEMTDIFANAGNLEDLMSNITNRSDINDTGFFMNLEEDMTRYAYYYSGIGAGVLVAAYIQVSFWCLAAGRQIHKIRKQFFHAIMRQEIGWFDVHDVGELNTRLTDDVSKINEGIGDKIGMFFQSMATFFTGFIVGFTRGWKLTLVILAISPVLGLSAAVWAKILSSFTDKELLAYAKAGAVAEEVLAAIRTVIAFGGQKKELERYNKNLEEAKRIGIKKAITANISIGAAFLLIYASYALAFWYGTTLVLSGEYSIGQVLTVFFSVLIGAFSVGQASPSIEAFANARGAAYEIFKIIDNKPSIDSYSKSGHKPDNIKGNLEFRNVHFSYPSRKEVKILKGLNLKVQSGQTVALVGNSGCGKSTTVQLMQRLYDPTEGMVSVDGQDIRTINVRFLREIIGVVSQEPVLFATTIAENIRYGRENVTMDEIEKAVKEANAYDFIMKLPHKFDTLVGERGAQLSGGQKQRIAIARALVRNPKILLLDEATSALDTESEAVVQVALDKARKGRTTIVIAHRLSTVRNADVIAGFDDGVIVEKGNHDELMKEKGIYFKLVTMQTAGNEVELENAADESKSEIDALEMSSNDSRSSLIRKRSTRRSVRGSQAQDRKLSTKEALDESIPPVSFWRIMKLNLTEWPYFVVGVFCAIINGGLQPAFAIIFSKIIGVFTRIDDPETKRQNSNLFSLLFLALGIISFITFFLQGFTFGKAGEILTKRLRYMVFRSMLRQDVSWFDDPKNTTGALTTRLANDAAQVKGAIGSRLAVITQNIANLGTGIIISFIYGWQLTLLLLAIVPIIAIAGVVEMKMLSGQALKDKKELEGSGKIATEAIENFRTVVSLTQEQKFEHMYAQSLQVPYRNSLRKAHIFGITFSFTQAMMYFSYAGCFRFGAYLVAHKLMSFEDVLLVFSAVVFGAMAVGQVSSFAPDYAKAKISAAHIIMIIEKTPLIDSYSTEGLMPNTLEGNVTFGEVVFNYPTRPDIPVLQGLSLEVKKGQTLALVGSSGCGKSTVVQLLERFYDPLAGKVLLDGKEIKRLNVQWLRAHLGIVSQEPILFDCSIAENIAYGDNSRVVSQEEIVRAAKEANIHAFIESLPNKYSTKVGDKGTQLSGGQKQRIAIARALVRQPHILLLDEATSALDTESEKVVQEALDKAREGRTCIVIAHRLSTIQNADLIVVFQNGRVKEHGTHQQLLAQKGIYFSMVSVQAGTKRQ

| Structure (SMILES) | RI [1] | RI [2] | RI [3] | RI [4] | RI [5] | RI [6] | RI [9] | RI [10] | RI [11] | RI [12] | RI [13] | RI [14] | RI [16] | RI [17] | RI [18] | RI [19] | RI [20] | RI [21] | RI [22] | RI [23] | further results |
| --- | --- | --- | --- | --- | --- | --- | --- | --- | --- | --- | --- | --- | --- | --- | --- | --- | --- | --- | --- | --- | --- |
| COc1ccc(CCN(C)CCCC(C#N)(c2ccc(OC)c(OC)c2)C(C)C)cc1OC (configuration not stated) | 0.8 | 61 | 3.7 | 1.1 | 1000 | 15 | 1.6 | 106 | 1.6 | 1.1 | 1.1 | 1 | 2 | 50 | 0.7 | 112 | 173 | 4.6 | 0.9 | 2.7 | RI [7]: 0.9; RI [8]: 1.1; RI [15]: 0.9; RI [24]: 2.4; RI [25]: 1.2 |
| O=C(Cc1ccccc1)Nc1c2c(nc3ccccc13)N(Cc1ccccc1)CC2 | 0.8 | 63 | 1.5 | 0.9 | 200 | 1 | 1.2 | 70 | 2.6 | 1.2 | 0.8 | 1.1 | 1.9 | 18 | 0.7 | 30 | 35 | 0.9 | 1 | 3.8 | V2 (Mus musculus [26]): 40.5 mL; AUMC (Mus musculus [27]): 9.4 µg·h²/mL; Activity [28]: 0.7; V1 (Mus musculus [29]): 2.3 mL; RI [30]: 202; Activity [31]: 10.7; Toxicity (MCF-7 (Homo sapiens)): 13 µM; Tumor volume (Mus musculus [32]): 470 mm**3; Tumor volume (Mus musculus [33]): 1030 mm**3; Vdss (Mus musculus [34]): 43 mL; Tumor volume (Mus musculus [35]): 1280 mm**3; Cmax [36]: 197 µg/mL; Tumor volume (Mus musculus [37]): 380 mm**3; CL/F [38]: 1.34 mL/min; Tumor volume (Mus musculus [39]): 2000 mm**3; RI [24]: 1.3; RI [25]: 1.8 |
